Test: Toxicity liver stage against HepG2, at 10uM
Type: cell-based
Parameters: test concentration 10 uM, cell line HepG2-A16-CD81EGFP
Conditions: human, HepG2-A16-CD81EGFP cells; read-out: INHIBITION
Summary of the method: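 Uninfected HepG2-A16-CD81EGFP cells, 3 × 10^3 per well, 1536-well, plated on prespotted compound at 10 μM final, parasite-free screening media added to match infected plates; puromycin 10 μM positive, DMSO 0.5% negative; run in parallel with 48 h PbLuc assay at 37 °C, 5% CO2; viability by CellTiter-Glo luminescence, normalized to controls.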

| Compound | cytotoxicity at 10 µM [%] |
| --- | --- |
| O=C(c1cccnc1O)N(Cc1ccsc1)CC1CCCO1 (stereo not given) | -12.3 |
| Cc1nc(N2CCC3(CCCN(C(C)C)C3=O)C2)c2sccc2n1 (stereo not given) | 18.6 |
| FC(F)(F)c1ccc(-c2n[nH]c3c2CN(CC2CCOC2)CC3)cc1 (stereo not given) | -52.1 |
| CS(=O)(=O)N[C@@H]1CN(C(=O)c2ccccn2)[C@@H]2CCCO[C@@H]21 | 4.3 |
| Cc1csc(CNC(=O)NCC(O)c2ccc(F)cc2F)n1 (stereo not given) | -10.8 |
| Cn1c(SCc2noc(-c3ccsc3)n2)nnc1C1CCS(=O)(=O)C1 (stereo not given) | 3.39 |
| CC(C)c1nc(S(=O)(=O)Nc2ccnn2C2CCCC2)c[nH]1 | -3.36 |
| CC(NC1(CNC(=O)CC2CCCC2)CCOCC1)c1ccccc1 (stereo not given) | -1.67 |
| Cc1ccc(-n2nnc(C(=O)NCCS(N)(=O)=O)c2C2CC2)cc1 | -5.21 |
| c1cn(CCNc2nc(NC3CC3)nc3c2CCNCC3)nn1 | -52.8 |
| O=C(NCCc1ccc(F)cc1)NC1CCCc2c1cnn2CCO (stereo not given) | -3.46 |
| Cc1nc(COCc2cnc3n2CCN(C)C3C)cs1 (stereo not given) | 6.01 |
| COc1ncccc1C(=O)N1CCC2(CC1)CC(OC)CO2 (stereo not given) | -97 |
| Cc1ncsc1CN(C)C(=O)CC1CCOc2ccccc21 (stereo not given) | 20.2 |
| Cc1nc(NCC2CC2)nc2c1COCC21CCN(C(=O)C(C)(C)C)C1 (stereo not given) | -77.8 |
| CN(CCC(F)(F)F)c1nc2ccccc2c(=O)[nH]1 | -5.11 |
| CCCN(CCC)Cc1nnsc1Cl | 10.3 |
| Cc1noc(C)c1CNC(=O)N1CCN(Cc2cscn2)CC1 | -6.31 |
| CC(C)CCn1[nH]c(CNc2ccccc2)nc1=O | 1.62 |
| O=C(NCC1CC1)c1nc(COc2ccc3c(c2)OCO3)no1 | 8.89 |
| NC(=O)Cn1ccc(NC(=O)C2(c3ccc(F)cc3)CC2)n1 | -2.82 |
| Cc1ccc2oc(C(=O)N3CCc4nnc(N(C)C)cc4C3)cc2n1 | -3.25 |

| Compound | cytotoxicity at 10 µM [%] |
| --- | --- |
| CC(=O)N1CCC2(CC1)[C@@H]1CN(Cc3cccnc3)C[C@@H]1C(=O)N2C | 4.73 |
| Cc1nc2c(c(C)c1CC(=O)NC(C)c1ccccc1)c(=O)[nH]n2C (stereo not given) | -3.44 |
| CCCNC(=O)N1CCC(c2nnc(Cn3cccn3)n2C2CC2)CC1 | -7.92 |
| O=C(Cn1cnc2cc3c(cc21)OCCCO3)NC1CCCCC1 | 5.68 |
| COCC1CN(Cc2ccc3c(c2)OCO3)Cc2ncn(C)c21 (stereo not given) | 4.18 |
| Cc1cc(C(=O)N2CCCC2c2nc(C)cc(O)n2)on1 (stereo not given) | -15.2 |
| CC(=O)N(Cc1ncc(C)o1)C1CCN(CCCc2cnn(C)c2)C1 (stereo not given) | 8.11 |
| N#Cc1ccc(N2CCCN(CC(=O)N3CCC3)CC2)cc1 | -8.38 |
| CC(C)CC(=O)Nc1ccc(Oc2ccsc2C(=O)O)cc1 | 7.66 |
| CN(CCn1nc2ccccn2c1=O)CC(=O)N1CCCC1 | 7.08 |
| Cc1n[nH]c(C)c1-c1cnc(CC2CCCN(S(C)(=O)=O)C2)cn1 (stereo not given) | -7.3 |
| C(=C\c1ccc(CN2CCCC2)cn1)/c1ccccc1 | 9.81 |
| O=C(Cc1cc2c(cc1Br)OCCO2)NC1CCS(=O)(=O)C1 (stereo not given) | 10.1 |
| CC(C)NC(=O)N1CCC[C@H]1C(=O)NCCCc1cccc(F)c1 | 4.27 |
| O=C(NC1CCCC1)C1(Cc2cc(C3CCOC3)no2)CCNCC1 (stereo not given) | -1.57 |
| COc1c(CNCCC(=O)Nc2cccc(C)n2)c(C)nn1C | 12.6 |
| Cc1ccccc1CN1CCCN(CCN2CCOC2=O)CC1 | -7.53 |
| FC(F)(F)c1ccc(CNC[C@H]2COCc3nc4cccnc4n32)cc1 | 8.04 |
| COC(=O)CN(C(=O)c1cc(C(C)C)no1)c1cccc(F)c1 | 11.3 |
| O=C(c1cnccn1)N1CC[C@H]2[C@@H]1CCC(=O)N2c1cccnc1 | -81.6 |
| CCn1cnnc1CNc1nc(C)nc2scc(CC(C)C)c12 | -3.17 |
| Cc1ccc(NC(=O)N2CC(C(=O)NC(C)C)C3(CCOCC3)C2)cc1 (stereo not given) | -74.3 |

| Compound | cytotoxicity at 10 µM [%] |
| --- | --- |
| Cn1ccnc1CN1CCOCC(Cc2ccccn2)C1 (stereo not given) | 7.17 |
| Cc1nc(CN2CCCn3c(nc(Cn4cncn4)cc3=O)C2)cs1 | 3.75 |
| Cc1nn(C)c2c(N(C)Cc3cccs3)nc(C3CC3)nc12 | -126 |
| O=C(c1ccc2c(c1)OCO2)N1CCCC(n2cccn2)C1 (stereo not given) | -8.4 |
| C=C(C)CNc1nc(CS(=O)(=O)c2ccccc2)cs1 | -8.37 |
| CNc1ccccc1C(=O)N(C)CCc1ccccc1 | -1.76 |
| Cc1nc(C(C)Nc2nc3c(s2)c(C)nn3C)n[nH]1 (stereo not given) | 10.2 |
| CCOC1CCN(C(=O)c2cc(-c3ccc(Cl)cc3)on2)CC1 | -5.08 |
| O=C(c1ccc[nH]1)N1CCO[C@]2(CCC[C@@H]2COc2cccnc2)C1 | 9.46 |
| CCCn1ccnc1CN1C[C@@H](NC(C)=O)[C@H](c2ccc(C)cc2)C1 | 1.9 |
| Cn1ccnc1CN1CCN2C[C@H](OCc3ccccc3)C[C@H]2C1 | 9.37 |
| CN(C)C(=O)CN1C(=O)CCC12CCN(Cc1ccsc1)CC2 | -3.13 |
| CC1(C)COCCN1C(=O)Cc1cc(Cl)c2c(c1)OCCO2 | 1.54 |
| Cc1ccc(-c2noc(C(O)CC(C)C)n2)nn1 (stereo not given) | -7.72 |
| CN1CCc2ncc(CNC(=O)c3cccn3C)n2CC1 | 1.27 |
| CCN(c1ccc(C(=O)N2CCC(C(N)=O)CC2)cc1)S(=O)(=O)CC | 11.6 |
| CNC(=O)C1CCCCN1C(=O)C1CCN(S(C)(=O)=O)CC1 (stereo not given) | 6.03 |
| COc1cccc(CNC(C)Cn2cccn2)c1OC (stereo not given) | -4.84 |
| O=C([C@H]1CCCO1)N1CC[C@H](O)[C@@H]1Cc1cccnc1 | -105 |
| Cc1cn2nc(N3CCCC3Cn3nc(C)cc3C)sc2n1 (stereo not given) | -1.32 |
| Cc1ccc2nc(CN3CCCCC3CCN3CCOCC3)cn2c1 (stereo not given) | 3.28 |
| O=C(C1=CC2(CCNCC2)c2ccccc21)N1CCCC1 | -2.07 |

| Compound | cytotoxicity at 10 µM [%] |
| --- | --- |
| CCc1ccc(C(=O)NC2CCN(c3cnn(C)c3)C2=O)o1 (stereo not given) | -6.13 |
| Cc1cnn(CC2CCCCN2Cc2c(C)noc2C)c1 (stereo not given) | -11.2 |
| Fc1cnc(N2CCO[C@H]3CN(CC4CCCCC4)C[C@H]32)nc1 | 6.61 |
| CS(=O)(=O)N1CCCC12CCCN(C(=O)c1ccc3[nH]ccc3c1)C2 (stereo not given) | -140 |
| OCC1CCCN(Cc2c(C3CCCC3)[nH]c3ncccc23)C1 (stereo not given) | 6.35 |
| CCc1cnc(NC(=O)NC2CCN(C)CC2)s1 | -5.66 |
| CC(C)(C)n1nc(C(=O)NCC2(C(N)=O)CCOCC2)cc1C1CC1 | -15.9 |
| Cc1cc(-c2nn3c(C(C)C)nnc3s2)on1 | 0.9 |
| CC(C)c1nccc(CN2CCCC(O)(CN3CCCC3)C2)n1 (stereo not given) | -0.413 |
| CN(C)[C@@H]1CO[C@H](CNC(=O)c2cccs2)[C@H]1O | -1.37 |
| CCCn1nc2c(cc1=O)CN(Cc1nnc(C3CC3)o1)CC2 | 2.11 |
| CNC(=O)CCc1cc(C)nc(C2CCCCN2)n1 (stereo not given) | -9.83 |
| CC(=O)N1CCN2C[C@H](CO)[C@@H](c3ccccc3)[C@H]2C1 | 3.54 |
| Cc1ccc(-c2cnnc(N3CCCC3c3nonc3C)n2)o1 (stereo not given) | 5.46 |
| Cc1ccn(CC(=O)NCCCOc2ccccc2F)c(=O)c1 | -5.79 |
| O=S(=O)(N1CCCC1)N1CC[C@H](c2ccccc2)[C@H]2NCCCC[C@H]21 | -25.1 |
| COC[C@@H]1CCCN1C(=O)CCc1c(C)nn(C)c1C | 5.01 |
| O=C(NCc1ccccc1CN1CCOCC1)c1ccc(Br)cc1F | 12.3 |
| CCc1c(C)nc2ccccc2c1N1CCC(C(=O)NC)CC1 | 3.85 |
| O=C(CCn1ccc2cc(Br)ccc21)NCc1ccc(C(=O)O)cc1 | -11.8 |
| Cc1cc(CNC(=O)N2CCN(c3nc(C)c(C)s3)CC2)no1 | -1.01 |
| NCC1CCC(C(NC(=O)C2CC2)c2ccccn2)CC1 (stereo not given) | -12.6 |

| Compound | cytotoxicity at 10 µM [%] |
| --- | --- |
| CC(C)OCCCNC(=O)CN1CCC(N2CCN(C)C2=O)CC1 | -6.82 |
| Cc1noc(C)c1CN(Cc1ccccc1)C(C)C | -9.74 |
| CN(Cc1ccc2c(c1)OCO2)Cc1nc(Cc2ccccc2)no1 | -2.59 |
| COc1ccc2nc(C3CC3)cc(C(=O)NCC(=O)N(C)C)c2c1 | -3.41 |
| Nc1nc(N)c2c(n1)OC1(CCCN(Cc3nccs3)CC1)C2 (stereo not given) | -2.25 |
| CN1CCOC(C(=O)N2CCC3(CCCCC3)C2)C1 (stereo not given) | 5.41 |
| O=C(NCCc1ccccc1)c1cccc(S(=O)(=O)NC2CCOC2)c1 (stereo not given) | 3.52 |
| O=C(CCc1ccsc1)N1CCC(n2cc(CO)nn2)CC1 | -3.37 |
| Cc1nn(C2CCS(=O)(=O)C2)c(O)c1Cc1cccc(Cl)c1 (stereo not given) | -46.9 |
| CCc1nccn1C1CCCN(C(=O)COCC(F)(F)F)C1 (stereo not given) | -9.74 |
| CC(C)CC(=O)N1C[C@H]2CCCN(S(=O)(=O)c3ccc(Cl)s3)[C@H]2C1 | -1.63 |
| Cc1nc(C)n(CC2CCCCN2c2ccnc(-c3ccccc3)n2)n1 (stereo not given) | -1.17 |
| CN1CCCCC1(C)C(=O)N1CCC(c2ccccn2)CC1 (stereo not given) | 1.66 |
| CC(C)c1ccc(C(=O)O)cc1S(=O)(=O)Nc1ccc(=O)n(C)c1 | -13.1 |
| CC(C(=O)O)N1CC2(CCC1=O)CCN(C/C=C/c1ccccc1)CC2 (stereo not given) | -1.72 |
| O=C(c1cc(-c2ccco2)nc2c(Cl)cccc12)N1CC[C@H]2CNC[C@H]21 | -3.29 |
| CC(=O)N1CCCC2(CCC(=O)N2Cc2cccnc2)C1 (stereo not given) | 7.59 |
| COCC(O)CN(C)c1ccnc2cc(Br)ccc12 (stereo not given) | 5.02 |
| CC(C)Oc1ccccc1CNC(=O)N(C)C(C)CS(C)(=O)=O (stereo not given) | -48.4 |
| O=C(NCc1cccc(-n2cncn2)c1)NCC(C1CC1)C1CC1 | 6.03 |
| CC(NC(=O)N1CCCN(C)CC1)c1ccc2c(c1)OCCO2 (stereo not given) | -6.36 |
| CCn1cc(NS(=O)(=O)c2ccc(Br)s2)c(C(N)=O)n1 | 2.3 |

Source: ChEMBL document CHEMBL4513216, “Probing the Open Global Health Chemical Diversity Library for Multistage-Active Starting Points for Next-Generation Antimalarials” (ACS Infect Dis, 2020)
